Source: the M2OR odorant receptor database

Legend:
Conditions in all cases: stereoisomer not certain
UniProt Q8VGC6 = molecular target: T1, UniProt Q8VGC6
T1 sequence (whole entry): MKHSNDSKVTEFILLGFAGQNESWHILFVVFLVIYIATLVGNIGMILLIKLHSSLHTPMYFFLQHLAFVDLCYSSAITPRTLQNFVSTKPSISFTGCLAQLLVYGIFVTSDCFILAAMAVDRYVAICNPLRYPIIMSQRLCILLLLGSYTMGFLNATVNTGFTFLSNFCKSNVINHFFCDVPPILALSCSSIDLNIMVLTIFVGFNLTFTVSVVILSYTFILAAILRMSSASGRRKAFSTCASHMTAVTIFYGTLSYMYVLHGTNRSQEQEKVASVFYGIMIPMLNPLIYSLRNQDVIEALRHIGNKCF
In short: (§1)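 Each entry records the cell line, G-protein, co-transfected protein and tags used. Methods varied with the source, often transient luciferase assays in mammalian cell lines. A receptor–molecule pair is called responsive (active) if the original authors judged its signal statistically different from baseline and non-responsive (inactive) otherwise.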

UniProt Q8VGD7 = molecular target: T2, UniProt Q8VGD7
T2 sequence (whole entry): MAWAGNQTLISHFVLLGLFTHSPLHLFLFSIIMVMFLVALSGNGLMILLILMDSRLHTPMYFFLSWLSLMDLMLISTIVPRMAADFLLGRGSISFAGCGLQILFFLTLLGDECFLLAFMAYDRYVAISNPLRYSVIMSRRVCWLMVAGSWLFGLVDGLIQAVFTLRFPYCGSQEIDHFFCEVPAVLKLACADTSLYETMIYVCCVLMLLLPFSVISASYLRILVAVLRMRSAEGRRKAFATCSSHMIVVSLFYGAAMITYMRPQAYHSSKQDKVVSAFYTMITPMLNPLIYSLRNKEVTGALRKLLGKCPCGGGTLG
In short: as §1

UniProt Q8VGE3 = molecular target: UniProt Q8VGE3
Chain of UniProt Q8VGE3 (Q8VGE3 as listed by the source): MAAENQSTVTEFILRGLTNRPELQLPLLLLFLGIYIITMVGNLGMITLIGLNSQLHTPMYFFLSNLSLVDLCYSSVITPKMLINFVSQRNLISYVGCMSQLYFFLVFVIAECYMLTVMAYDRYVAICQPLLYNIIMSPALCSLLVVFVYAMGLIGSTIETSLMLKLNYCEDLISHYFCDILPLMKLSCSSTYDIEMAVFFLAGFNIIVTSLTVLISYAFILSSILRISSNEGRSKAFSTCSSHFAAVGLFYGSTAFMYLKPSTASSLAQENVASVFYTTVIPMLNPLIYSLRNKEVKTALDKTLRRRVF
In short: as §1

UniProt Q8VGH1 = molecular target: T3, UniProt Q8VGH1
T3 sequence (whole entry): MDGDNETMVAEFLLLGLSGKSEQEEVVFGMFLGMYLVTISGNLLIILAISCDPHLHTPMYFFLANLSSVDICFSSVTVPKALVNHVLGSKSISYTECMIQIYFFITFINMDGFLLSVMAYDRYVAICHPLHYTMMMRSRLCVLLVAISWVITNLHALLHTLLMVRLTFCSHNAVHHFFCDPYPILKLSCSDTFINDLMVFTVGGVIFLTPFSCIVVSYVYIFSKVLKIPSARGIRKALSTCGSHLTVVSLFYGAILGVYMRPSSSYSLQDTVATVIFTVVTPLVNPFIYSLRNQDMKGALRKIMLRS
In short: as §1

UniProt Q8VGJ1 = molecular target: T4, UniProt Q8VGJ1
T4 sequence (whole entry): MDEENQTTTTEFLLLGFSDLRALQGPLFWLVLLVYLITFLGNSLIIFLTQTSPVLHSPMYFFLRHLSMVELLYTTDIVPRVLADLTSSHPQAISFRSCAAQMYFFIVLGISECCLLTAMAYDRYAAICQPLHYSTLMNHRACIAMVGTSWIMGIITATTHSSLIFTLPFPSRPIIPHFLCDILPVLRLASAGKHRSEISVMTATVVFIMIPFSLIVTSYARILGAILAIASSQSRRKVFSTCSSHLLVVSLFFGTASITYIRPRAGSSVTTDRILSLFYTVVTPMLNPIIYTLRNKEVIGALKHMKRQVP
In short: as §1

UniProt Q8VGJ3 = molecular target: T5, UniProt Q8VGJ3
T5 sequence (whole entry): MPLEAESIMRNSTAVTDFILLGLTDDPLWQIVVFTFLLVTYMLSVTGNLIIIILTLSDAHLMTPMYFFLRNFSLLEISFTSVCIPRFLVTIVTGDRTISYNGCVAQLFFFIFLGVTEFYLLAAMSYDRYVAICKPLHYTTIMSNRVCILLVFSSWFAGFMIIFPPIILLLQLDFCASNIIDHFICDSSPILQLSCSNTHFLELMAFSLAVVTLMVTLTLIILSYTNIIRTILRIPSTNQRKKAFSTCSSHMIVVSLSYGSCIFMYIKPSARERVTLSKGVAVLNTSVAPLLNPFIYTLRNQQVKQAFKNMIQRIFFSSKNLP
In short: as §1

UniProt Q8VGJ5 = molecular target: T6, UniProt Q8VGJ5
T6 sequence (whole entry): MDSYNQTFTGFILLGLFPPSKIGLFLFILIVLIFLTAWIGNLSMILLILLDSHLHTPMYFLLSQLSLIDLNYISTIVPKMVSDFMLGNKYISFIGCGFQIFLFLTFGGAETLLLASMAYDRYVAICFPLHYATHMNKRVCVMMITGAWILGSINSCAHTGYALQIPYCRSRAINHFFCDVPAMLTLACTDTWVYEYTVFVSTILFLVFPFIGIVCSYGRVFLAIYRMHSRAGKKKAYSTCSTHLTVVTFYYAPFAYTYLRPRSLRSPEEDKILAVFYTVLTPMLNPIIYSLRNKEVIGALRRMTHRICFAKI
In short: as §1

UniProt Q8VGK6 = molecular target: UniProt Q8VGK6
Chain of UniProt Q8VGK6 (Q8VGK6 as listed by the source): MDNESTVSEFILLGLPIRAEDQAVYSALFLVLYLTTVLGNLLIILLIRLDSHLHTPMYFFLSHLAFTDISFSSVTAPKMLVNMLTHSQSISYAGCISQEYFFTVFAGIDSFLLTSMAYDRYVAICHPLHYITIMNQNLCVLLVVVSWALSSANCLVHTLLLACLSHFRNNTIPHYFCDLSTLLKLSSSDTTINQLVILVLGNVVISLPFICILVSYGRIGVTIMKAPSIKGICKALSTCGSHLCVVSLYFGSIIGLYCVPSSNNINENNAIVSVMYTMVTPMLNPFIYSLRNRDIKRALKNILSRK
In short: as §1

UniProt Q8VGL0 = molecular target: T7, UniProt Q8VGL0
T7 sequence (whole entry): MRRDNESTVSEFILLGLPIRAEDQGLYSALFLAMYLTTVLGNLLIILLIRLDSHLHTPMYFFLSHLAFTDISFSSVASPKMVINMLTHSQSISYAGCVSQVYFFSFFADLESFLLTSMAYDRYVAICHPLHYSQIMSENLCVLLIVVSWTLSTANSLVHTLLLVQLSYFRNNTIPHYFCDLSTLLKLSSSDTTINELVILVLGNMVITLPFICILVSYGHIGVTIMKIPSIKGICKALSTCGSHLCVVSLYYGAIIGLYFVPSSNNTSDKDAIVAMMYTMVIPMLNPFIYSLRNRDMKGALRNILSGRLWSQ
In short: as §1

UniProt Q8VGL7 = molecular target: T8, UniProt Q8VGL7
T8 sequence (whole entry): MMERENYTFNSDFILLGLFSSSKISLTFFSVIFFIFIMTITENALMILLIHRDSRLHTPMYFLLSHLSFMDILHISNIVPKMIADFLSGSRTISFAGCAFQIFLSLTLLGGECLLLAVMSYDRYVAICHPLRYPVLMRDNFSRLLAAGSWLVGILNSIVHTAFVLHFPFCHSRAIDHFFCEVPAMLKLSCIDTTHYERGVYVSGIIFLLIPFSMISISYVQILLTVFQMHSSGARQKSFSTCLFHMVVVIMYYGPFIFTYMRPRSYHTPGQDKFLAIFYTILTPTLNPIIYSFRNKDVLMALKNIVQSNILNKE
In short: as §1

UniProt Q8VGM2 = molecular target: T9, UniProt Q8VGM2
T9 sequence (whole entry): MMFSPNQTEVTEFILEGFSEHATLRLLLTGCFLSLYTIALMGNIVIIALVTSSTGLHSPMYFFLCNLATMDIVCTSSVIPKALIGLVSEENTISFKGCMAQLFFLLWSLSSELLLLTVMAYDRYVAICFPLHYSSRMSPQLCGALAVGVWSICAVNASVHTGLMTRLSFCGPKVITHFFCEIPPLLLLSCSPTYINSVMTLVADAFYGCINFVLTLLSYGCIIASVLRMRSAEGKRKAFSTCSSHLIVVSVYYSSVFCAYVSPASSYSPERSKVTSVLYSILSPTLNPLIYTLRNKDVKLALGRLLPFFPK
In short: as §1

UniProt Q8VGP6 = molecular target: T10, UniProt Q8VGP6
T10 sequence (whole entry): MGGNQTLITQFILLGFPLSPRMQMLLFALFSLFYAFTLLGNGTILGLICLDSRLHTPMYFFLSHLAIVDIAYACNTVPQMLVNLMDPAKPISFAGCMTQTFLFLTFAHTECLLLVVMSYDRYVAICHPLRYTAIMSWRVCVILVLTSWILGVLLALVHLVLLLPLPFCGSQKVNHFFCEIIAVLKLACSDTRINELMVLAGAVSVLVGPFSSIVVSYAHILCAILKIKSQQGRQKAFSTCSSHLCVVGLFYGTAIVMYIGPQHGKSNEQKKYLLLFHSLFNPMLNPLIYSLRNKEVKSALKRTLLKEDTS
In short: as §1

UniProt Q8VGQ3 = molecular target: T11, UniProt Q8VGQ3
T11 sequence (whole entry): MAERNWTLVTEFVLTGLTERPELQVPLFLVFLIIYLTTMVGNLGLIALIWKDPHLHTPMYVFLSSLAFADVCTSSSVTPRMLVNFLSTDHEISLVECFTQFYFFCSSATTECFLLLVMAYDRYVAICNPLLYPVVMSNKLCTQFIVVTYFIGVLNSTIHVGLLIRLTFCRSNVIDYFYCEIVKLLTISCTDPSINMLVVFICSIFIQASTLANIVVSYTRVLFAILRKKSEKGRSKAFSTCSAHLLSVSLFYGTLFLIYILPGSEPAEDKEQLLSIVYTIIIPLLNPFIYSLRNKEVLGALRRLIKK
In short: as §1

UniProt Q8VGT4 = molecular target: T12, UniProt Q8VGT4
T12 sequence (whole entry): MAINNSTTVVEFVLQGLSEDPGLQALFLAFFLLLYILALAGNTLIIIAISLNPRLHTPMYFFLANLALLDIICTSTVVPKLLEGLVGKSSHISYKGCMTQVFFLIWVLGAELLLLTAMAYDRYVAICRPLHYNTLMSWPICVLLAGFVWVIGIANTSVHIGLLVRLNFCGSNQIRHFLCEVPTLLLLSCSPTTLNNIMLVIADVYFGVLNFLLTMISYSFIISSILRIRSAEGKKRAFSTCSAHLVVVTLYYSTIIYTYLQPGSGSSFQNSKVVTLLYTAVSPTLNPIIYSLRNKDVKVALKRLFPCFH
In short: as §1

UniProt Q8VGU3 = molecular target: T13, UniProt Q8VGU3
T13 sequence (whole entry): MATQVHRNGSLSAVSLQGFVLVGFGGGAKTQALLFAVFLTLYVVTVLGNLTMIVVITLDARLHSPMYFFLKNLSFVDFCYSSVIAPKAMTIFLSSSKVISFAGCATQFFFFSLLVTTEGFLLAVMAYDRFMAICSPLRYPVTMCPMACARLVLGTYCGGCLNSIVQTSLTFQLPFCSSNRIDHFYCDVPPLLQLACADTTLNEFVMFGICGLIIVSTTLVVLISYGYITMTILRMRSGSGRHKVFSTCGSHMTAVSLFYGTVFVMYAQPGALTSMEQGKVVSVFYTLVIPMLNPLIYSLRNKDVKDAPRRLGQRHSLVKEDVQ
In short: as §1

UniProt Q8VGV1 = molecular target: T14, UniProt Q8VGV1
T14 sequence (whole entry): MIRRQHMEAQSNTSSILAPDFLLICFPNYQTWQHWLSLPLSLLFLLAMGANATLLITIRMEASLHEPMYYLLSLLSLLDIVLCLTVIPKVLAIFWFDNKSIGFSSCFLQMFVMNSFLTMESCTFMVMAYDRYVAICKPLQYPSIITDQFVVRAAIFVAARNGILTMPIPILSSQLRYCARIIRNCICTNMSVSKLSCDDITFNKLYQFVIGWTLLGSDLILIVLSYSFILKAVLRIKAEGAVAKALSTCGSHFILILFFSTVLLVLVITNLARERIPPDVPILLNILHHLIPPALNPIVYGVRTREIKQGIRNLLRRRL
In short: as §1

UniProt Q8VGV7 = molecular target: T15, UniProt Q8VGV7
T15 sequence (whole entry): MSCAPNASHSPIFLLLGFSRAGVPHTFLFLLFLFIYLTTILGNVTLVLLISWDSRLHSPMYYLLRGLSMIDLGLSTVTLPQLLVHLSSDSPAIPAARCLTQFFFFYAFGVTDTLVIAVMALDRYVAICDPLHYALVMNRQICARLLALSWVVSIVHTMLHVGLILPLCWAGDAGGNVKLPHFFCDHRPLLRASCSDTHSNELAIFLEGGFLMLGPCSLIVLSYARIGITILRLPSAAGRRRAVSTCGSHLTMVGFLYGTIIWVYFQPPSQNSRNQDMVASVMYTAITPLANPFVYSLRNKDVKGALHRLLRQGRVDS
In short: as §1

UniProt Q8VGX3 = molecular target: T16, UniProt Q8VGX3
T16 sequence (whole entry): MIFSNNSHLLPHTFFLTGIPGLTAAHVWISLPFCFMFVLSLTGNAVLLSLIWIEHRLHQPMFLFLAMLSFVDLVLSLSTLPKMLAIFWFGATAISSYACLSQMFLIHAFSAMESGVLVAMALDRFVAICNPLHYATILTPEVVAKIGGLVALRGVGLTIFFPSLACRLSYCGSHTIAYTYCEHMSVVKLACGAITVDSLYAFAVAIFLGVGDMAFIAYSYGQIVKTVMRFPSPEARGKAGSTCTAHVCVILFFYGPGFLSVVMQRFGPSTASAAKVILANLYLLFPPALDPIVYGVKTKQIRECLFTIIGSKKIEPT
In short: as §1

UniProt Q8VGX5 = molecular target: T17, UniProt Q8VGX5
T17 sequence (whole entry): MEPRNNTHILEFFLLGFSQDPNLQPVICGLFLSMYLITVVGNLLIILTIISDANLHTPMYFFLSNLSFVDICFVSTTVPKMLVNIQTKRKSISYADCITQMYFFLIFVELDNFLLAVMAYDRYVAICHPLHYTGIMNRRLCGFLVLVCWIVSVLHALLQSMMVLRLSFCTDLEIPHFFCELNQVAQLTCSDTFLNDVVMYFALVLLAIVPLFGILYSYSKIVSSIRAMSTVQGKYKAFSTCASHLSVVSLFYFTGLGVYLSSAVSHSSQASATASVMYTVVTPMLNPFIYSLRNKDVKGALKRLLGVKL
In short: as §1

UniProt Q8VGW5 = molecular target: T18, UniProt Q8VGW5
T18 sequence (whole entry): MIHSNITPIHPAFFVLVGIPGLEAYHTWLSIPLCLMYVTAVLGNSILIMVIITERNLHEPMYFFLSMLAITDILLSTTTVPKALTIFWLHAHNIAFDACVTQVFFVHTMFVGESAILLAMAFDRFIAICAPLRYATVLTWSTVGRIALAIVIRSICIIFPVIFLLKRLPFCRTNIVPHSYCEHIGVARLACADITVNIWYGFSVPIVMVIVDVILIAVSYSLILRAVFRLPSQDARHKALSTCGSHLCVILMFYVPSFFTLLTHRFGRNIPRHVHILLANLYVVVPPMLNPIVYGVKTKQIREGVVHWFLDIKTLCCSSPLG
In short: as §1

Measured: odorant receptor agonist call

O=C1CCOc2ccccc21
active: UniProt Q8VGD7 | UniProt Q8VGE3 | UniProt Q8VGH1 | UniProt Q8VGJ5 | UniProt Q8VGK6 | UniProt Q8VGL7 | UniProt Q8VGX5
not listed: UniProt Q8VGW5
inactive: all other assays above

CCCCCCCCCO
active: UniProt Q8VGC6 | UniProt Q8VGP6
not listed: UniProt Q8VGE3 | UniProt Q8VGK6
inactive: all other assays above

CCCCOC
inactive: UniProt Q8VGC6
